Measured values: ChEMBL document CHEMBL4411315, “Discovery of Novel Dual Histone Deacetylase and Mammalian Target of Rapamycin Target Inhibitors as a Promising Strategy for Cancer Therapy” (J Med Chem, 2019)
Active and inactive are the calls of the source. The rule behind the calls is not given here.

Experiments:
[1] = target: T1, Serine/threonine-protein kinase mTOR (Homo sapiens, UniProt P42345); assay: Inhibition of mTOR in human MV4-11 cells assessed as decrease in ERK phosphorylation after 24 hrs by Western blot analysis; type: cell-based
How it was run: (§1)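 Treatment of MV4-11 cells lasted 24 h at 0.01, 0.1, 1 and 10 μM. Lysis in RIPA buffer and BCA quantitation, then 30 μg protein by SDS-PAGE, PVDF transfer, 5% milk block, primary antibody overnight at 4 °C, HRP secondary 1 h and ECL detection. p-p70S6K (T389), p-4EBP1 (S65), p-Akt (S473) and p-ERK were probed.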

[2] = target: T1, Serine/threonine-protein kinase mTOR; assay: Inhibition of mTOR in human MV4-11 cells assessed as decrease in p70S6K phosphorylation at Thr 389 residues at 0.01 to 10 uM after 24 hrs by Western blot analysis; type: cell-based; how it was run: as §1
[3] = test system: MM1.S; assay: Induction of apoptosis in human MM1S cells assessed as late apoptotic cells at 10 nM after 48 hrs by Annexin V-FITC/propidium iodide staining-based flow cytometric analysis (reference value: 0.42%); type: functional
[4] = target: Histone deacetylase 1 (Homo sapiens, UniProt Q13547); assay: Inhibition of recombinant full length HDAC1 (unknown origin) using Ac-peptide-AMC as substrate preincubated for 15 mins followed by substrate addition and measured after 1 hr by fluorescence assay
[5] = test system: MM1.S; assay: Induction of apoptosis in human MM1S cells assessed as early apoptotic cells at 320 nM after 48 hrs by Annexin V-FITC/propidium iodide staining-based flow cytometric analysis (reference value: 0.38%); type: functional
[6] = test system: MV4-11; assay: Cell cycle arrest in human MV4-11 cells assessed as accumulation at S phase at 2.5 nM after 24 hrs by propidium iodide/RNase staining-based FACS analysis (reference value: 36.42%); type: functional
[7] = test system: MV4-11; assay: Cell cycle arrest in human MV4-11 cells assessed as accumulation at G2/M phase at 10 nM after 24 hrs by propidium iodide/RNase staining-based FACS analysis (reference value: 18.79%); type: functional
[8] = test system: MM1.S; assay: Induction of apoptosis in human MM1S cells assessed as viable cells at 40 nM after 48 hrs by Annexin V-FITC/propidium iodide staining-based flow cytometric analysis (reference value: 98.9%); type: functional; details: read-out: Activity
[9] = target: T1, Serine/threonine-protein kinase mTOR; assay: Inhibition of mTOR in human MV4-11 cells assessed as decrease in 4EBP1 phosphorylation at ser 65 residues at 0.01 to 10 uM after 24 hrs by Western blot analysis; type: cell-based; how it was run: as §1

Chain of Histone deacetylase 1 (Q13547 whole entry): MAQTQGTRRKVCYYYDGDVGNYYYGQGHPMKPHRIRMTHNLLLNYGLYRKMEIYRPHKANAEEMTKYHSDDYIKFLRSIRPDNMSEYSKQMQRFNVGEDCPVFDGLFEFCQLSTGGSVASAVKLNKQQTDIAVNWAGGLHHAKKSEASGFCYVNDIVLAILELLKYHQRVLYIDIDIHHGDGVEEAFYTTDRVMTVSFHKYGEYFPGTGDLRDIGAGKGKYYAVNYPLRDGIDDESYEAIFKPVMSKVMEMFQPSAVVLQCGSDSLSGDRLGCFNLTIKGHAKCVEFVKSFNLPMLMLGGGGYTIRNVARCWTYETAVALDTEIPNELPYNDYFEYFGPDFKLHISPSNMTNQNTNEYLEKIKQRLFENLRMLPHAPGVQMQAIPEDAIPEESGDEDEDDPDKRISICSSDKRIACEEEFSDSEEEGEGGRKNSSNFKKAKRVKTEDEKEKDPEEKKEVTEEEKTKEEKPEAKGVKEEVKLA

C[C@@H]1CN(C(=O)Nc2ccc(-c3nc(N4CCOCC4)c4cnn(CCCCCCC(=O)NO)c4n3)cc2)CCO1
inhibition [1]: Dose-dependent effect | inhibition [2]: Active | Activity [3]: 1.49% | IC50 [4]: 0.19 nM | Activity [5]: 32.2% | Activity [6]: 33.77% | Activity [7]: 11.11% | viability at 0.04 µM [8]: 70.1% | inhibition [9]: Active
